What was measured:
Type in all cases: toxicity, cell-based
Fibroblast [1] = test: Incucyte cell viability with human fibroblast; conditions: 10 µM, compound concentration 10 uM; also: filed as whole numbers so only -1 and 0 and 1 occur
Fibroblast [2] = test: Multiplex assay against human fibroblast
Outline: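 Per cents of healthy-nucleus cells form the tubulin, mitochondrial-mass and membrane-permeability phenotype values. Live cells were stained at seeding with Hoechst33342, BioTracker Green Microtubule Cytoskeleton Dye, MitoTracker Red and Annexin V Alexa Fluor 680. After compound addition they were imaged on a CQ1 microscope at 37°C and 5% CO2, and CellPathfinder machine-learning gating split them into Hoechst high-intensity objects or normal cells, normal cells into healthy, pyknosed or fragmented nuclei, and pyknosed cells into mitotic or apoptotic.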

U2OS = test: Incucyte cell viability with U2OS; conditions: human, 10 µM, compound concentration 10 uM; also: filed as whole numbers so only -1 and 0 and 1 occur
HEK-293T = test: Incucyte cell viability with HEK293T; conditions: human, 10 µM, compound concentration 10 uM; also: filed as whole numbers so only -1 and 0 and 1 occur
[3] = 0 h, replicate number 1, timepoint 0 hours
[4] = 6 h, replicate number 1, timepoint 6 hours
[5] = 12 h, replicate number 1, timepoint 12 hours
[6] = 18 h, replicate number 1, timepoint 18 hours
[7] = 24 h, replicate number 1, timepoint 24 hours
[8] = 12 h, 1 µM, compound concentration 1 uM, replicate 1
[9] = 12 h, 1 µM, compound concentration 1 uM, replicate 2
[10] = 12 h, 10 µM, compound concentration 10 uM, replicate 1
[11] = 12 h, 10 µM, compound concentration 10 uM, replicate 2
[12] = 24 h, 1 µM, compound concentration 1 uM, replicate 1
[13] = 24 h, 1 µM, compound concentration 1 uM, replicate 2
[14] = 24 h, 10 µM, compound concentration 10 uM, replicate 1
[15] = 24 h, 10 µM, compound concentration 10 uM, replicate 2

## CCOc1cc2ncc(C#N)c(Nc3ccc(OCc4cccc(F)c4)c(Cl)c3)c2cc1NC(=O)/C=C/CN(C)C [HKI-357]
Fibroblast [1]; [3]
  Growth Rate: 0
Fibroblast [1]; [4]
  Growth Rate: 0
Fibroblast [1]; [5]
  Growth Rate: 0
Fibroblast [1]; [6]
  Growth Rate: 0
Fibroblast [1]; [7]
  Growth Rate: 0
Fibroblast [2]; [8]
  Population Apoptotic (%): 72%
  Population Fragmented Nuclei (%): 21%
  Population Healthy Nuclei (%): 60%
  Population Hoechst High Intensity Objects (%): 14%
  Population Membrane Permeable-Phenotype (%): 7%
  Population Mitochondria Different-Phenotype (%): 7%
  Population Mitotic Cells (%): 27%
  Population Normal (%): 85%
  Population Pyknosed Nuclei (%): 18%
  Population Tubulin-Different-Phenotype (%): 11%
  Total Cell Count: 223
Fibroblast [2]; [9]
  Population Apoptotic (%): 33%
  Population Fragmented Nuclei (%): 60%
  Population Healthy Nuclei (%): 31%
  Population Hoechst High Intensity Objects (%): 34%
  Population Membrane Permeable-Phenotype (%): 4%
  Population Mitochondria Different-Phenotype (%): 9%
  Population Mitotic Cells (%): 66%
  Population Normal (%): 65%
  Population Pyknosed Nuclei (%): 8%
  Population Tubulin-Different-Phenotype (%): 13%
  Total Cell Count: 107
Fibroblast [2]; [10]
  Population Apoptotic (%): 76%
  Population Fragmented Nuclei (%): 42%
  Population Healthy Nuclei (%): 37%
  Population Hoechst High Intensity Objects (%): 13%
  Population Membrane Permeable-Phenotype (%): 15%
  Population Mitochondria Different-Phenotype (%): 12%
  Population Mitotic Cells (%): 23%
  Population Normal (%): 86%
  Population Pyknosed Nuclei (%): 20%
  Population Tubulin-Different-Phenotype (%): 46%
  Total Cell Count: 368
Fibroblast [2]; [11]
  Population Apoptotic (%): 37%
  Population Fragmented Nuclei (%): 61%
  Population Healthy Nuclei (%): 20%
  Population Hoechst High Intensity Objects (%): 46%
  Population Mitochondria Different-Phenotype (%): 26%
  Population Mitotic Cells (%): 62%
  Population Normal (%): 53%
  Population Pyknosed Nuclei (%): 17%
  Population Tubulin-Different-Phenotype (%): 78%
  Total Cell Count: 170
Fibroblast [2]; [12]
  Population Apoptotic (%): 57%
  Population Fragmented Nuclei (%): 23%
  Population Healthy Nuclei (%): 57%
  Population Hoechst High Intensity Objects (%): 15%
  Population Membrane Permeable-Phenotype (%): 6%
  Population Mitochondria Different-Phenotype (%): 3%
  Population Mitotic Cells (%): 42%
  Population Normal (%): 84%
  Population Pyknosed Nuclei (%): 18%
  Population Tubulin-Different-Phenotype (%): 5%
  Total Cell Count: 238
Fibroblast [2]; [13]
  Population Apoptotic (%): 60%
  Population Fragmented Nuclei (%): 59%
  Population Healthy Nuclei (%): 33%
  Population Hoechst High Intensity Objects (%): 31%
  Population Membrane Permeable-Phenotype (%): 13%
  Population Mitochondria Different-Phenotype (%): 4%
  Population Mitotic Cells (%): 40%
  Population Normal (%): 68%
  Population Pyknosed Nuclei (%): 7%
  Population Tubulin-Different-Phenotype (%): 18%
  Total Cell Count: 97
Fibroblast [2]; [14]
  Population Apoptotic (%): 73%
  Population Fragmented Nuclei (%): 44%
  Population Healthy Nuclei (%): 42%
  Population Hoechst High Intensity Objects (%): 19%
  Population Membrane Permeable-Phenotype (%): 5%
  Population Mitochondria Different-Phenotype (%): 7%
  Population Mitotic Cells (%): 26%
  Population Normal (%): 80%
  Population Pyknosed Nuclei (%): 12%
  Population Tubulin-Different-Phenotype (%): 39%
  Total Cell Count: 409
Fibroblast [2]; [15]
  Population Apoptotic (%): 63%
  Population Fragmented Nuclei (%): 69%
  Population Healthy Nuclei (%): 19%
  Population Hoechst High Intensity Objects (%): 45%
  Population Membrane Permeable-Phenotype (%): 4%
  Population Mitochondria Different-Phenotype (%): 23%
  Population Mitotic Cells (%): 36%
  Population Normal (%): 54%
  Population Pyknosed Nuclei (%): 10%
  Population Tubulin-Different-Phenotype (%): 66%
  Total Cell Count: 193
U2OS; 0 h, replicate number 2, timepoint 0 hours
  Growth Rate: 0
U2OS; [4]
  Growth Rate: 0
U2OS; [5]
  Growth Rate: 0
U2OS; [6]
  Growth Rate: 0
U2OS; [7]
  Growth Rate: 0
HEK-293T; [3]
  Growth Rate: 0
HEK-293T; [4]
  Growth Rate: 0
HEK-293T; [5]
  Growth Rate: 0
HEK-293T; [6]
  Growth Rate: 0
HEK-293T; [7]
  Growth Rate: 0

Reference: ChEMBL document CHEMBL4689842, “EUbOPEN Chemogenomics Library wave 1” (2021)
